≈ marks a conversion by molar mass, not a printed value. Calls of active or inactive are those of the source. No cut-off for these calls is given here.
How the values were obtained:
[1] = test system: Candida albicans; assay: Antifungal activity against Candida albicans cgmcc 2.2086 in presence of 25% human heat-inactivated serum by broth dilution method; format: functional
[2] = test system: Candida albicans; assay: Antifungal activity against Candida albicans SP3903 after 48 hrs by broth microdilution method; format: functional; conditions: SP3903, 48 h
Method in brief: (§1)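 Modified CLSI M27-A2 broth microdilution. Yeast at (0.5−1) × 10^3 CFU/mL in MOPS-buffered RPMI 1640 was mixed 1:1 with peptide serially diluted in 0.2% BSA and incubated 48 h at 28 °C. Absorbance was read at 492 nm; MIC is the lowest concentration inhibiting 95% of growth. Triplicate, three biological replicates.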

[3] = test system: Candida albicans; assay: Antifungal activity against fluconazole-resistant Candida albicans 56452 after 48 hrs by broth microdilution method; format: functional; conditions: Candida albicans, 56452, 48 h; method in brief: as §1
[4] = test system: Candida albicans; assay: Antifungal activity against Candida albicans cgmcc 2.2086 in presence of 50% human heat-inactivated serum by broth dilution method; format: functional
[5] = test system: Lipid bilayer; assay: Binding affinity to phosphatidylcholine/cholesterol large unilamellar vesicle assessed as induction of calcein leakage at 2 to 32 uM after 15 mins by spectrofluorophotometric method; conditions: 0.25 h
Method in brief: (§2)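 Large unilamellar vesicles were made from PG/CL/PE (2:1:7), PC/PE/PI/ergosterol (5:4:1:2) or PC/cholesterol (10:1), loaded with 70 mM calcein in Tris/NaCl/EDTA buffer at pH 7.4, frozen and thawed 20 times, and extruded through 100 nm filters. Free dye was removed by gel filtration, and peptide-induced calcein release was measured.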

[6] = test system: Candida albicans; assay: Disruption of cytoplasmic membrane electrical potential in Candida albicans cgmcc 2.2086 at MFC after 800 secs by DiSC3-5 dye-based fluorescence spectrophotometric method; format: functional, organism-based
Method in brief: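 Cells were loaded with the membrane potential-sensitive dye DiSC3-5, and its release on peptide treatment (various concentrations, including 1× MBC/MFC) was monitored as increasing fluorescence over 800 s.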

[7] = test system: Candida albicans; assay: Fungicidal activity against Candida albicans SP3931 after 96 hrs; format: functional; conditions: SP3931, 96 h, read-out: MFC99.9
Method in brief: (§3)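 After the 48 h, 28 °C broth microdilution in MOPS-buffered RPMI 1640 (inoculum (0.5−1) × 10^3 CFU/mL), 50 μL from each well was plated on YM agar for a further 48 h at 28 °C. MFC is the lowest concentration killing at least 99.9% of cells. Triplicate, three biological replicates.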

[8] = test system: Candida albicans; assay: Antifungal activity against Candida albicans cgmcc 2.2086 in presence of NH4Cl by broth dilution method; format: functional
[9] = test system: Candida albicans; assay: Antifungal activity against Candida albicans cgmcc 2.2086 in presence of 12.5% human heat-inactivated serum by broth dilution method; format: functional
[10] = test system: Candida albicans; assay: Fungicidal activity against Candida albicans SP3903 after 96 hrs; format: functional; conditions: SP3903, 96 h, read-out: MFC99.9; method in brief: as §3
[11] = test system: Candida albicans; assay: Antifungal activity against Candida albicans SP3902 after 48 hrs by broth microdilution method; format: functional; conditions: SP3902, 48 h; method in brief: as §1
[12] = test system: Candida albicans; assay: Fungicidal activity against Candida albicans SP3876 after 96 hrs; format: functional; conditions: SP3876, 96 h, read-out: MFC99.9; method in brief: as §3
[13] = test system: Candida albicans; assay: Fungicidal activity against Candida albicans cgmcc 2.2086 after 96 hrs; format: functional; conditions: cgmcc 2.2086, 96 h, read-out: MFC99.9; method in brief: as §3
[14] = test system: Candida albicans; assay: Antifungal activity against Candida albicans cgmcc 2.2086 in presence of NaCl by broth dilution method; format: functional
[15] = test system: Candida albicans; assay: Antifungal activity against Candida albicans cgmcc 2.2086 in presence of CaCl2 by broth dilution method; format: functional
[16] = test system: Candida albicans; assay: Antifungal activity against Candida albicans SP3876 after 48 hrs by broth microdilution method; format: functional; conditions: SP3876, 48 h; method in brief: as §1
[17] = test system: Candida albicans; assay: Fungicidal activity against fluconazole-resistant Candida albicans 56214 after 96 hrs; format: functional; conditions: Candida albicans, 56214, 96 h; read-out: MFC99.9; method in brief: as §3
[18] = test system: Candida albicans; assay: Fungicidal activity against Candida albicans SP3902 after 96 hrs; format: functional; conditions: SP3902, 96 h, read-out: MFC99.9; method in brief: as §3
[19] = test system: Candida parapsilosis; assay: Antifungal activity against Candida parapsilosis cgmcc 2.3989 after 48 hrs by broth microdilution method; format: functional; conditions: Lodderomyces parapsilosis, cgmcc 2.3989, 48 h
Method in brief: (§4)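 Modified CLSI M27-A2 broth microdilution. Yeast were suspended in MOPS-buffered RPMI 1640 at a final (0.5−1) × 10^3 CFU/mL and mixed 1:1 with peptide serially diluted in 0.2% BSA. Plates were incubated 48 h at 28 °C and read at A492. MIC is the lowest concentration giving 95% inhibition. Run in triplicate with three biological replicates.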

[20] = test system: Pichia kudriavzevii; assay: Antifungal activity against Candida krusei cgmcc 2.1857 after 48 hrs by broth microdilution method; format: functional; conditions: cgmcc 2.1857, 48 h; method in brief: as §4
[21] = test system: Candida albicans; assay: Antifungal activity against fluconazole-resistant Candida albicans 56214 after 48 hrs by broth microdilution method; format: functional; conditions: Candida albicans, 56214, 48 h; method in brief: as §1
[22] = test system: Candida albicans; assay: Fungicidal activity against Candida albicans 58288 after 96 hrs; format: functional; conditions: Candida albicans, 58288, 96 h; read-out: MFC99.9; method in brief: as §3
[23] = test system: Candida albicans; assay: Antifungal activity against Candida albicans cgmcc 2.2086 in presence of ZnCl2 by broth dilution method; format: functional
[24] = test system: Candida albicans; assay: Antifungal activity against Candida albicans cgmcc 2.2086 after 48 hrs by broth microdilution method; format: functional; conditions: cgmcc 2.2086, 48 h; method in brief: as §1
[25] = test system: Candida albicans; assay: Antifungal activity against Candida albicans 58288 after 48 hrs by broth microdilution method; format: functional; conditions: Candida albicans, 58288, 48 h; method in brief: as §1
[26] = test system: Candida tropicalis; assay: Antifungal activity against Candida tropicalis cgmcc 2.1975 after 48 hrs by broth microdilution method; format: functional; conditions: cgmcc 2.1975, 48 h; method in brief: as §4
[27] = test system: Candida albicans; assay: Fungicidal activity against Candida albicans isolated from alveolar fluid after 96 hrs; format: functional; conditions: read-out: MFC99.9; method in brief: as §3
[28] = test system: Candida albicans; assay: Antifungal activity against Candida albicans cgmcc 2.2086 in presence of FeCl3 by broth dilution method; format: functional
[29] = test system: Candida albicans; assay: Antifungal activity against Candida albicans 14936 after 48 hrs by broth microdilution method; format: functional; conditions: Candida albicans, 14936, 48 h; method in brief: as §1
[30] = test system: Candida albicans; assay: Antifungal activity against Candida albicans cgmcc 2.2086 in presence of KCl by broth dilution method; format: functional
[31] = test system: Lipid bilayer; assay: Binding affinity to phosphatidylcholine/phosphatidylethanolamine/phosphatidylinositol/ergosterol large unilamellar vesicle assessed as induction of calcein leakage at 2 to 32 uM after 15 mins by spectrofluorophotometric method; method in brief: as §2
[32] = test system: Candida albicans; assay: Fungicidal activity against fluconazole-resistant Candida albicans 56452 after 96 hrs; format: functional; conditions: Candida albicans, 56452, 96 h; read-out: MFC99.9; method in brief: as §3
[33] = test system: Candida albicans; assay: Fungicidal activity against Candida albicans 14936 after 96 hrs; format: functional; conditions: Candida albicans, 14936, 96 h; read-out: MFC99.9; method in brief: as §3
[34] = test system: Candida albicans; assay: Fungicidal activity against fluconazole-resistant Candida albicans 17546 after 96 hrs; format: functional; conditions: Candida albicans, 17546, 96 h; read-out: MFC99.9; method in brief: as §3
[35] = test system: Pichia kudriavzevii; assay: Fungicidal activity against Candida krusei cgmcc 2.1857 after 96 hrs; format: functional; conditions: cgmcc 2.1857, 96 h, read-out: MFC99.9
Method in brief: (§5)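 Wells from the 48 h, 28 °C RPMI 1640/MOPS microdilution plates were plated on YM agar and incubated a further 48 h at 28 °C. MFC is the lowest concentration killing at least 99.9% of cells. Run in triplicate with three biological replicates.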

[36] = test system: Candida tropicalis; assay: Fungicidal activity against Candida tropicalis cgmcc 2.1975 after 96 hrs; format: functional; conditions: cgmcc 2.1975, 96 h, read-out: MFC99.9; method in brief: as §5
[37] = test system: Candida parapsilosis; assay: Fungicidal activity against Candida parapsilosis cgmcc 2.3989 after 96 hrs; format: functional; conditions: Lodderomyces parapsilosis, cgmcc 2.3989, 96 h; read-out: MFC99.9; method in brief: as §5
[38] = test system: Candida albicans; assay: Antifungal activity against fluconazole-resistant Candida albicans 17546 after 48 hrs by broth microdilution method; format: functional; conditions: Candida albicans, 17546, 48 h; method in brief: as §1
[39] = test system: Candida albicans; assay: Antifungal activity against Candida albicans SP3931 after 48 hrs by broth microdilution method; format: functional; conditions: SP3931, 48 h; method in brief: as §1
[40] = test system: Candida albicans; assay: Antifungal activity against Candida albicans isolated from alveolar fluid after 48 hrs by broth microdilution method; format: functional; method in brief: as §1
[41] = test system: Candida albicans; assay: Antifungal activity against Candida albicans cgmcc 2.2086 in presence of MgCl2 by broth dilution method; format: functional

`OC(Cn1cncn1)(Cn1cncn1)c1ccc(F)cc1F` [FLUCONAZOLE] was tested, and the MIC [1] was 1 µM, the MIC95 [2] was 16 µM (≈ 4.9 µg/mL) and the MIC95 [3] was > 64 µM. For the same compound, the MIC [4] was 2 µM, the Activity [5] was “Not Active” and the Activity [6] was “inactive”. The MFC [7] was 64 µM (≈ 19.6 µg/mL), the MIC [8] was 1 µM and the MIC [9] was 1 µM. For the same compound, the MFC [10] was 64 µM (≈ 19.6 µg/mL), the MIC95 [11] was 16 µM (≈ 4.9 µg/mL) and the MFC [12] was > 64 µM. It also gave an MFC [13] of 2 µM (≈ 0.613 µg/mL), an MIC [14] of 1 µM and an MIC [15] of 1 µM. The MIC95 [16] was > 64 µM, the MFC [17] was > 64 µM and the MFC [18] was > 64 µM. For the same compound, the MIC95 [19] was 4 µM (≈ 1.23 µg/mL), the MIC95 [20] was 64 µM (≈ 19.6 µg/mL) and the MIC95 [21] was > 64 µM. For the same compound, the MFC [22] was > 64 µM, the MIC [23] was 1 µM and the MIC95 [24] was 1 µM (≈ 0.306 µg/mL). The MIC95 [25] was 8 µM (≈ 2.45 µg/mL), the MIC95 [26] was 4 µM (≈ 1.23 µg/mL) and the MFC [27] was 8 µM (≈ 2.45 µg/mL). For the same compound, the MIC [28] was 1 µM, the MIC95 [29] was 32 µM (≈ 9.8 µg/mL) and the MIC [30] was 1 µM. For the same compound, the Activity [31] was “inactive”, the MFC [32] was > 64 µM and the MFC [33] was > 64 µM. The MFC [34] was > 64 µM, the MFC [35] was 64 µM (≈ 19.6 µg/mL) and the MFC [36] was 32 µM (≈ 9.8 µg/mL). The MFC [37] was 8 µM (≈ 2.45 µg/mL), the MIC95 [38] was > 64 µM and the MIC95 [39] was 1 µM (≈ 0.306 µg/mL). It also gave an MIC95 [40] of 2 µM (≈ 0.613 µg/mL) and an MIC [41] of 1 µM.

Reference: ChEMBL document CHEMBL4177755, “Combating Drug-Resistant Fungi with Novel Imperfectly Amphipathic Palindromic Peptides” (J Med Chem, 2018)
